Ba/F3 V617F tox: loss of viability in JAK2V617F-driven Ba/F3 cells; Ba/F3 EpoR-JAK2V617F viability, ATP luminescence; inhibition, % at 5.6 µM; 220,000 tested, 1.1% active;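 active = inhibition above the campaign mean plus 3 SD over all tested compounds, cut at about 24% in these data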;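 note: cytokine-independent growth of Ba/F3 cells driven by EpoR plus mutant JAK2; 0% = DMSO-treated cells and 100% = JAK inhibitor I control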
BaF3 parental: counter-screen for JAK2V617F inhibitors: parental Ba/F3 viability inhibitors | CellTiter-Glo ATP luminescence | inhibition, % at 5.6 µM | 220,000 tested, 1.1% active;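 active = inhibition above a per-campaign cutoff, the mean inhibition of all tested compounds plus 3 SD, cut at about 27% in these data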;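 note: 0% = DMSO wells and 100% = JAK Inhibitor I control wells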
bCat nuc transl: modulators of beta-catenin nuclear translocation; HeLa beta-catenin nuclear translocation, immunofluorescence imaging; nuclear translocation activity, % at 5 µM; 190,000 tested, 0.3% active;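 active = nuclear translocation activity above 50% at 5 µM, with a well cell count of 50 or more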;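 note: per-cell ratio of nuclear to cytoplasmic median beta-catenin stain intensity; plate controls were DMSO negative control for no effect and GSK-3 inhibitor IX positive control for full effect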
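Read-out: Nuclear/cytoplasmic beta-catenin signal ratio, % activation | Assay system: Human HeLa cell line | Times: 24 h compound exposure at 37°C, 5% CO2 | Signal: Fluorescence imaging of beta-catenin antibody stain plus DAPI | Dosing: 5 µM primary, 0.02–20 µM confirmation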
MT stabilizer: microtubule stabilizers in HeLa cells. HeLa tubulin immunostaining HCS, 24 h; share of cells brighter than vehicle mean+2SD. % tubulin-high responders, % at 10 µM. 200,000 tested, 0.83% active. AID 2205;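 active = plate Z-score above 3 for both tubulin-high and condensed-nucleus cell shares, with cell loss under 80%, at 10 µM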;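 note: anti alpha tubulin signal scored within the nucleus-defined area of each cell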
APP transl inh: APP translation inhibition. SH-SY5Y APP 5'UTR-luciferase reporter, luminescence. inhibition, % at 2 µM. 190,000 tested, 0.82% active. AID 1285;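 active = inhibition above a set limit, derived from the sample mean plus 3 SD, cut at about 45% in these data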
L major viab: inhibitors of Leishmania major promastigote growth; Leishmania major promastigotes, resazurin fluorescence viability; inhibition, % at 10 µM; 200,000 tested, 9% active; AID 1063; in the data active = inhibition above about 50%;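 note: promastigotes grown with compound for 44 hours at 28 °C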
* = called active by the depositor; x = no result given. Shown are actives, neighbours in structure and some others; about 9.6% of the full set was active somewhere.

SMILES	Ba/F3 V617F tox	BaF3 parental	bCat nuc transl	MT stabilizer	APP transl inh	L major viab
CC(=O)N1CC[n+]2c(-c3ccc(Cl)cc3Cl)csc21	-1	0	-1	3	3	-10
CCCCC(=O)N(Cc1ccc(F)cc1)C1CCS(=O)(=O)C1 (stereo not drawn)	-5	4	1	x	x	x
Cc1ccc(-n2c(SCC(=O)N3CCCc4ccccc43)nnc2-c2cccnc2)c(C)c1	1	6	0	1	25	59*
Cc1ccc(N(C)C(=O)N2CCN(S(=O)(=O)c3c(C)cc(C)cc3C)CC2)cc1	4	4	x	3	11	98*
O=C(N/N=C/c1cccc(Cl)c1Cl)Nc1ccccc1	4	5	-3	1	-20	-3
COc1ccc(C)c(-n2c(=O)n(Cc3ccccc3)c(=O)c3[nH]cnc32)c1	-1	-1	0	x	x	x
COc1ccc(/C=C2\CCCC3C2=NC(=S)NC3c2ccc(OC)cc2)cc1 (stereo not drawn)	-2	10	56*	9	22	29
CN(C)Cc1c(-c2ccc(Cl)cc2)nc2ccc(Cl)cn12	-1	4	4	1	-19	68*
CCN1CCN(CC(=O)N2N=C(c3cccs3)CC2c2ccc(C)cc2)C(=O)C1=O (stereo not drawn)	2	4	-7	3	0	-6
Cc1ccccc1N(CC(=O)NCc1ccc2c(c1)OCO2)C(=O)CCC(=O)Nc1ccccn1	5	11	0	5	-5	61*
O=C(c1cnn2c(C(F)(F)F)cc(-c3ccc(Br)cc3)nc12)N1CCOCC1	-1	0	2	3	3	38
COc1ccccc1NC(=O)C(=O)N/N=C/c1ccc([N+](=O)[O-])s1	-1	2	1	5	24	100*
Cc1onc(-c2ccccc2)c1CNC(=O)Nc1ccc(C(F)(F)F)cc1	-1	-4	0	x	x	x
COc1ccc(/C=N/OC(=O)c2ccc(Cl)cc2)c(Cl)c1OC	1	-2	-1	x	x	x
Cc1cccc(C(=O)NC(=S)N2CCN(C(=S)NC(=O)c3cccc(C)c3)CC2)c1	5	7	x	3	4	73*
O=C(N/N=C/C=C/c1ccccc1)c1cc2c(ccc3ccccc32)o1	0	5	2	1	-5	2
CC(=O)c1cccc(NC(=O)Cc2ccc3c(c2)CCCC3)c1	-2	3	0	3	-2	81*
COc1ccc(C)cc1NC(=O)C(NC(=O)c1cc(OC)c(OC)c(OC)c1)C(C)C (stereo not drawn)	-1	5	-3	3	-7	22
Cc1cccc(-n2ncc3c(NCc4cccs4)ncnc32)c1	-2	4	1	10	-76	97*
COc1ccc(CNC(=O)CSc2nc(-c3ccccc3)cc(-c3cccs3)c2C#N)cc1	-3	1	x	1	-9	0
Cc1ccc(OCCNC(=O)C(=O)NCc2ccco2)cc1	2	5	38	17*	5	-6
Oc1ccccc1Nc1nc(NCC2CCCO2)c2ccccc2n1 (stereo not drawn)	0	3	-3	1	5	82*
O=C(COc1cccc(Cl)c1)Nc1ccc2c(c1)CCC2	-2	1	1	3	-19	56*
COC(=O)c1ccc(Oc2c(C)oc3c(CN4CCN(C)CC4)c(O)ccc3c2=O)cc1	-1	3	1	3	10	100*
Cc1onc(-c2ccccc2Cl)c1C(=O)NC(=S)NCC(=O)c1ccccc1	-3	5	0	2	-10	-6
SMILES	Ba/F3 V617F tox	BaF3 parental	bCat nuc transl	MT stabilizer	APP transl inh	L major viab
CN(C)CCC=C1c2ccccc2CCc2ccccc21	4	10	x	3	6	88*
Cc1cccc2cc(CN(CCCN(C)C)C(=S)NCCc3ccccc3)c(=O)[nH]c12	-4	3	-1	3	0	65*
CSc1ccc2c(c1)N(CCC1CCCCN1C)c1ccccc1S2 (stereo not drawn)	0	6	9	4	-1	99*
CCn1nnc(NC(=O)c2ccc(-c3ccccc3[N+](=O)[O-])o2)n1	-3	12	-5	5	-14	7
CCCCN1C2=C(C(=O)CC(C)(C)C2)C(c2ccccc2)C2=C1c1ccccc1C2=O (stereo not drawn)	1	6	x	5	10	84*
CCn1ccc(C(=O)Nc2ccccc2SC)n1	1	7	-4	2	-37	-2

Screening data: PubChem BioAssay, several laboratories
